Source: PubChem (several laboratories)
Sampled rows, rich in hits. Any-hit rate of the full collection: about 9.8%.
WT yeast gro inh: growth inhibition of WT strain, primary screen, mitochondrial fusion inhibitor project, WT and mutant strains, chemical genetic; inhibition, % at 10 µM; mitochondrial fusion phenotypic screen; 2.1% of 190,000 active; in the data active = inhibition above about 58%; tested in S. cerevisiae
PMI act satM6P: human PMI activators, high substrate, primary screen, biochemical, fluorescence intensity, near-saturating mannose 6-phosphate | activation factor at 20 µM | AID 1216, 2008 | 0.34% of 190,000 active | coupled PMI enzyme assay, resazurin fluorescence, 20 min; active compounds read high; 1 = untreated enzyme, 0 = substrate-free blank | Mannose-6-phosphate isomerase (Homo sapiens), P34949;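 active = activation factor of 2 or more at 20 µM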
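Test system: human phosphomannose isomerase with PGI, G6PDH, diaphorase coupling enzymes; Amount: PMI at 15 ng/mL final; Reagent: Mannose-6-phosphate 1.0 mM (near-saturating) plus 0.22 mM NADP+; Timing: 20 min, room temperature; Technique: resorufin fluorescence at Ex 544/Em 590 nm; Dosing: 20 µM single dose.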
Rad51 HR inh: human RAD51 strand exchange inhibitors, primary screen, biochemical, fluorescence | DNA repair protein RAD51 homolog 1 (Homo sapiens), Q06609 | hRad51 DNA strand exchange, fluorescence dequenching | inhibition, % at 10 µM | 0.085% of 200,000 active | AID 1385, 2008;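 active = inhibition above 40% at the single screening dose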
Target sequence (Q06609 whole entry, looked up): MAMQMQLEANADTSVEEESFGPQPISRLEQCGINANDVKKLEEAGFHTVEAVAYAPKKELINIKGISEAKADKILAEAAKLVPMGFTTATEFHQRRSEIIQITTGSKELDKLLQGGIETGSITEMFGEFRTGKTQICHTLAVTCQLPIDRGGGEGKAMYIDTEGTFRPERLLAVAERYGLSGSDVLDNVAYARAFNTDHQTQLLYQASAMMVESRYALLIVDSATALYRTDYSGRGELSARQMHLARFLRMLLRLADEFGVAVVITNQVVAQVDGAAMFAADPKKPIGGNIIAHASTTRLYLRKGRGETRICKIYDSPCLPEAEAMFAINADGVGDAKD
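Test system: preformed human Rad51 ssDNA filaments; also added: Donor/quencher-labelled 47-bp dsDNA substrate; doses: 10 µM final, single point; times: 37 °C 15-min filament assembly, 30-min compound preincubation, 15-min exchange; detection: FRET fluorescence dequenching, excitation 485 nm, emission 520 nm; read-out basis: Fluorescence-based percent inhibition, control- and blank-normalised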
Lmaj promast: Leishmania major promastigote growth inhibition, primary screen. AID 1063, 2008. Leishmania major promastigotes, resazurin fluorescence viability. 9% of 200,000 active. inhibition, % at 10 µM; in the data active = inhibition above about 50%;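 note: promastigotes grown with compound for 44 hours at 28 °C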
PMI act: activators of human PMI, primary screen, biochemical, fluorescence intensity, near-Km mannose 6-phosphate; Mannose-6-phosphate isomerase (Homo sapiens), P34949; purified human PMI, coupled resazurin fluorescence, 20 min; active compounds read high; 1 = vehicle control, 0 substrate-free wells; activation factor at 20 µM; 0.005% of 190,000 active; AID 1214, 2008;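 active = activation factor of 2 or more at 20 µM, relative to plate controls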
m-calpain inh: inhibitors of pig calpain II, primary screen, biochemical, fluorogenic peptide substrate, 1536-well; inhibition, % at 16 µM; 0.37% of 220,000 active; purified calpain II, 30 min;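 active = inhibition above about 50%, limit read from the data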
Numbers stand for hits; 0 = inactive; - = no result given.

SMILES | WT yeast gro inh | PMI act satM6P | Rad51 HR inh | Lmaj promast | PMI act | m-calpain inh
CCOC(=O)[C@@H]1C(c2c(OC)cc(OC)cc2OC)=NO[C@@H]1C(=O)OCC | 0 | 0 | 0 | 0 | 0 | 0
Clc1ccc(C2=NNC(=NCc3ccc4c(c3)OCO4)SC2)cc1 | 61 | 0 | 0 | 0 | 0 | 0
CN(C)S(=O)(=O)c1ccc(C(=O)Nc2nc(-c3cccs3)cs2)cc1 | 0 | 0 | 0 | 0 | 0 | 0
O=C(O)CCC(=O)Nc1ccccc1C(=O)N1CCN(c2ccc(Cl)cc2)CC1 | 0 | 0 | 0 | 0 | 0 | 0
C=C(C)C1CC=C(C)/C(=N/NC(=O)CNc2ccc(OCC)cc2)C1 (stereo not drawn) | 0 | 0 | 0 | 100 | 0 | 0
COc1ccc(N(C(=O)/C=C/c2ccc(OC)c(OC)c2)C2=CC3CCC(C2)N3C)cc1 (stereo not drawn) | 0 | 0 | 0 | 100.0 | 0 | 0
Fc1cnc(Cl)nc1N1CCN(c2ccccc2)CC1 | - | - | 0 | - | - | 0
CC(C)NCCOCCSc1ccc(Cl)cc1 | 0 | 0 | 0 | 90 | 0 | 0
Cc1cc(NC(=O)CSc2nnc(-c3c[nH]c4ccccc34)n2-c2ccc(Cl)cc2)no1 | 0 | 0 | - | 89 | 0 | 0
Cn1c(CN2CCN(C(=O)c3ccc(F)cc3)CC2)nc2cc([N+](=O)[O-])ccc21 | 0 | 0 | 0 | 64 | 0 | 0
COc1cc(NC(=O)CN2CCN(Cc3ccc4c(c3)OCO4)CC2)cc(OC)c1 | 0 | 0 | - | 86 | 0 | 0
CN(C)CCCN1C(=O)C2CCc3[nH]c4ccccc4c3C2C1=O (stereo not drawn) | 0 | 0 | 0 | 0 | 0 | 0
COc1ccccc1Nc1nc(NCCCCO)nc(N2CCCC2)n1 | - | - | 0 | - | - | -
COc1ccc(C(=O)C2CCCN(Cc3ccc4c(c3)OCCO4)C2)cc1F (stereo not drawn) | - | - | 0 | - | - | 0
NS(=O)(=O)c1cccc(NC(=O)Cn2cnc3ccccc3c2=O)c1 | 0 | 0 | 0 | 0 | 0 | 0
CC1(C)CC(N2CCN(CCO)CC2)=CC(=S)N1 | - | - | 0 | - | - | 0
O=C(NCc1ccccc1)NC1(C(=O)N2CCN(c3ccccc3)CC2)CCCCC1 | 0 | 0 | 0 | 54 | 0 | 0
Cc1ncsc1C(=O)Nc1nc2c(s1)CC(C)CC2 (stereo not drawn) | 65 | 0 | 0 | 0 | 0 | 0
O=C1c2ccccc2C(=O)N1CCCCN(C(=O)c1ccc(Cl)s1)c1ccc(Cl)cc1 | 0 | 0 | 0 | 0 | 0 | 0
CN(C(=S)Nc1ccc(Oc2ccccc2)cc1)C1CCCCC1 | 67.5 | 0 | 0 | 0 | 0 | 0
CCN(C(=S)Nc1ccccc1F)C1CCCCC1 | 0 | 0 | 0 | 0 | 0 | 0
C=CCNCCOc1ccc(C(C)(C)c2ccccc2)cc1 | 0 | 0 | - | 98 | 0 | 0
Cc1ccc(C2=NN(C(=O)CCl)C(c3cccs3)C2)o1 (stereo not drawn) | 0 | 0 | 0 | 90 | 0 | 0
Cc1snnc1C(=O)NC(=S)Nc1ccccc1 | - | - | 0 | - | - | 0
Nc1ccc(N2CCN(c3ccc(Cl)c(Cl)c3)CC2)cc1 | 0 | 0 | 0 | 98 | 0 | 0
SMILES | WT yeast gro inh | PMI act satM6P | Rad51 HR inh | Lmaj promast | PMI act | m-calpain inh
O=C(CCl)Nc1cccc(Oc2ccccc2)c1 | 0 | 0 | 0 | 97.9 | 0 | 0
O=C(NC1CCC(O)CC1)c1ccc(-c2ccc([N+](=O)[O-])cc2)o1 (stereo not drawn) | - | - | 0 | - | - | 0
CCC(C)C(=O)Nc1ccc(OC)cc1OC (stereo not drawn) | 0 | 0 | 0 | 0 | 0 | 0
Cc1cc(-c2ccccc2)n(-c2cc(N/N=C/c3ccccc3O)ncn2)n1 | 0 | 0 | 0 | 100 | 0 | 0
N#Cc1cc2c(nc1SCC(=O)Nc1sc3c(c1C#N)CCC3)CCCC2 | 0 | 0 | 0 | 55 | 0 | 0
O=C(Nc1c2c(nc3ccccc13)CCCC2)c1ccccc1F | 0 | 0 | 0 | 0 | 0 | 0
COc1ccc(C2=NN(C(=O)c3ccc(Cl)c([N+](=O)[O-])c3)C(c3ccccc3)C2)cc1 (stereo not drawn) | 0 | 0 | - | 0 | 0 | 0
CSCCC(NC(=O)c1cccc(S(=O)(=O)N2CCOCC2)c1)C(=O)Nc1cccc(C)c1 (stereo not drawn) | 0 | 0 | 0 | 70.0 | 0 | 0
COc1cc(SC)ccc1C(=O)Nc1c(Cl)cncc1Cl | 0 | 0 | 0 | 95.4 | 0 | 0
CN1C(=O)S/C(=C/c2cccnc2)C1=O | 0 | 0 | 0 | 0 | 0 | 0
CC1(C)Cc2nc3sc(C(=O)O)c(N)c3cc2CS1 | 0 | 2.4 | 0 | 0 | 0 | 0
CCOC(=O)c1c(CSC(=N)N)n(-c2ccc(Br)cc2)c2cc(Br)c(OC(C)=O)cc12 | 0 | 0 | - | 88 | 0 | 0
CC(=O)c1cc(F)ccc1OCC(=O)N1CCN(c2ccc(F)cc2)CC1 | 0 | 0 | 0 | 0 | 0 | 0
Cc1[nH]n(-c2ccccc2)c(=O)c1/C=N/N(c1ccccc1)c1ccccc1 | 0 | 0 | 0 | 0 | 0 | 0
CO/N=C(\c1nonc1N)N1CCN(c2ccc(Cl)cc2[N+](=O)[O-])CC1 | 75 | 0 | - | 0 | 0 | 0
NNC(=O)c1cc(Br)cs1 | 0 | 0 | - | 0 | 0 | 0
O=C(NCCC1=CCCCC1)c1cc(-c2ccncc2)nc2ccccc12 | 0 | 0 | 0 | 0 | 0 | 0
N#Cc1ccccc1Cn1cc(/C=C/[N+](=O)[O-])c2ccccc21 | 0 | 0 | 0 | 87.1 | 0 | 0
CC1=NNC(=O)/C1=C\c1cn(-c2ccccc2)nc1-c1ccc(Cl)cc1 | 0 | 0 | 0 | 100.6 | 0 | 0
O=C1c2ccccc2C(=O)N1CCCCN(C(=O)c1cc([N+](=O)[O-])ccc1Cl)c1ccc(Cl)cc1 | 66 | 0 | 0 | 58 | 0 | 0
COc1ccc(NS(=O)(=O)c2cc(NC(=O)Cn3cnc4c3c(=O)n(C)c(=O)n4C)ccc2C)cc1 | 0 | 0 | 0 | 0 | 0 | 0
CSc1cccc(NC(=S)N(Cc2ccc(C)cc2)Cc2cccnc2)c1 | 67 | 0 | 0 | 0 | 0 | 0
COc1ccc(C(C)C)cc1S(=O)(=O)N1CCN(c2ccccc2)CC1 | 66 | 0 | 0 | 0 | 0 | 0
COc1ccccc1/C=C/C(=C1/C(=O)N(c2ccccc2)N=C1C)c1ccc(C)cc1 | 0 | 0 | - | 0 | 0 | 0
